ChEMBL document CHEMBL3272343, “Etodolic acid and related compounds. Chemistry and antiinflammatory actions of some potent di- and trisubstituted 1, 3, 4, 9-tetrahydropyrano[3, 4-b]indole-1-acetic acids” (J Med Chem, 1976)
Active and inactive are the calls of the source. The calls are words filed in the database; no cut-off is given here.

Columns and labels:
Rattus norvegicus [1] = assay: Antiinflammatory activity in rat assessed as inhibition of adjuvant-induced arthritis administered for 9 days into foot pad 14 days after adjuvant challenge measured on day 22 by mercury displacement analysis; format: functional
How it was run: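 Oral dosing in groups of six rats with established adjuvant arthritis (Mycobacterium butyricum in mineral oil, injected into left hind foot pad). Treatment ran from day 14 to day 22 (9 po administrations). Injected-paw volume was measured by mercury displacement. A decrease of 0.5 ml or more counted as a therapeutic effect. ED50 was derived by probit analysis of responder counts. Maximum screening dose was 100 mg/kg.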

[2] = Therapeutic index, ratio of UD50 for 8 hrs starved po dosed Charles River rat to ED50 for rat assessed as inhibition of adjuvant-induced arthritis; format: organism-based; conditions: in vivo, read-out: TI
How it was run: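 Ratio of UD50 to ED50. UD50 came from starved (8 hr) male Charles River rats dosed orally and was calculated graphically. ED50 came from the 9-dose oral adjuvant-arthritis therapeutic test (day 14–22, mercury-displacement paw volume, ≥0.5 ml decrease as responder) and was derived by probit analysis.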

[3] = Gastrointestinal toxicity in 8 hrs starved po dosed Charles River rat assessed as ulcerogenic effect after 18 hrs; format: organism-based; conditions: in vivo, read-out: UD50
How it was run: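 Acute ulcerogenicity in male Charles River rats (180–200 g), housed in individual cages and starved 8 hr before oral dosing. UD50 was calculated graphically.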

Rattus norvegicus [4] = assay: Antiinflammatory activity in po dosed rat assessed as inhibition of carrageenin-induced paw edema; format: functional
Rattus norvegicus [5] = assay: Antiinflammatory activity in rat assessed as inhibition of adjuvant-induced arthritis at 25 mg/kg administered for 9 days into foot pad 14 days after adjuvant challenge measured on day 22 by mercury displacement analysis; format: functional, organism-based; parameters: dose 25 mg/kg
How it was run: (§1)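 Therapeutic test in groups of six rats with adjuvant arthritis (Mycobacterium butyricum in mineral oil, left hind foot pad). Oral treatment ran from day 14 to day 22 (9 po doses). Injected-paw volume was measured by mercury displacement. Rats whose paw shrank by 0.5 ml or more were scored as showing a therapeutic effect; smaller changes counted as negative.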

Rattus norvegicus [6] = assay: Antiinflammatory activity in rat assessed as inhibition of adjuvant-induced arthritis at 50 mg/kg administered for 9 days into foot pad 14 days after adjuvant challenge measured on day 22 by mercury displacement analysis; format: functional, organism-based; parameters: dose 50 mg/kg; how it was run: as §1
Rattus norvegicus [7] = assay: Antiinflammatory activity in rat assessed as inhibition of adjuvant-induced arthritis at 20 mg/kg administered for 9 days into foot pad 14 days after adjuvant challenge measured on day 22 by mercury displacement analysis; format: functional, organism-based; parameters: dose 20 mg/kg; how it was run: as §1

Question: Which ED50 (Rattus norvegicus [1]) does the source give for `CCC1(CC(=O)O)OCCc2c1[nH]c1c(OC)ccc(OC)c21` (centres undefined) here?
Answer: 100 mg/kg

Question: What does the source list for `COc1ccc2c(c1)c(CC(=O)O)c(C)n2C(=O)c1ccc(Cl)cc1` [INDOMETHACIN]?
Answer: ED50 (Rattus norvegicus [1]): 0.2 mg/kg; selectivity ratio [2]: 30; TD50 at 18 h [3]: 6 mg/kg; ED30 (Rattus norvegicus [4]): 1.3 mg/kg

Question: With `CCCC1(CC(=O)O)OCCc2c1[nH]c1c(C)c(Cl)ccc21` (centres undefined) as the compound, how does the ED50 (Rattus norvegicus [1]) read?
Answer: 3.4 mg/kg

Question: Which ED50 (Rattus norvegicus [1]) does the source give for `CCC1(CC(=O)O)OCCc2c1[nH]c1cccc(C)c21` (centres undefined) here?
Answer: 11 mg/kg

Question: With `CCC1(CC(=O)O)OCCc2c1[nH]c1c(C3CC3)cccc21` (centres undefined) as the compound, how does the ED50 (Rattus norvegicus [1]) read?
Answer: 1 mg/kg

Question: Which ED50 (Rattus norvegicus [1]) does the source give for `CCC1(CC(=O)O)OCCc2c1[nH]c1c(C3CCCCC3)cccc21` (centres undefined) here?
Answer: > 10 mg/kg

Question: For `CCC1(CC(=O)O)OCCc2c1[nH]c1c(CC(C)C)cccc21` (centres undefined), which ED50 (Rattus norvegicus [1]) is on record?
Answer: 5 mg/kg

Question: With `CCC1(CC(=O)O)OCCc2c1[nH]c1cc(C(F)(F)F)ccc21` (centres undefined) as the compound, how does the ED50 (Rattus norvegicus [1]) read?
Answer: 1.2 mg/kg

Question: For `CCCC1(CC(=O)O)OCCc2c1[nH]c1ccc(C)cc21` (centres undefined), which inhibition (Rattus norvegicus [5]) is on record?
Answer: inactive

Question: With `CCC1(CC(=O)O)OCCc2c1[nH]c1c(C3CCCC3)cccc21` (centres undefined) as the compound, how does the ED50 (Rattus norvegicus [1]) read?
Answer: > 5 mg/kg

Question: For `CCC1(CC(=O)O)OCCc2c1[nH]c1c(C)c(Cl)ccc21` (centres undefined), which ED50 (Rattus norvegicus [1]) is on record?
Answer: 0.6 mg/kg

Question: What about the selectivity ratio [2] of the same compound?
Answer: 41

Question: What about the TD50 at 18 h [3] of the same compound?
Answer: 25 mg/kg

Question: And the ED30 (Rattus norvegicus [4])?
Answer: 15 mg/kg

Question: With `CCC1(CC(=O)O)OCCc2c1[nH]c1c(C)cccc21` (centres undefined) as the compound, how does the ED50 (Rattus norvegicus [1]) read?
Answer: 4.3 mg/kg

Question: For `CCCC1(CC(=O)O)OCCc2c1[nH]c1cc(OC)ccc21` (centres undefined), which inhibition (Rattus norvegicus [5]) is on record?
Answer: inactive

Question: With `CCCC1(CC(=O)O)OCCc2c1[nH]c1cc(C)ccc21` (centres undefined) as the compound, how does the inhibition (Rattus norvegicus [6]) read?
Answer: inactive

Question: For `CCC1(CC(=O)O)OCCc2c1[nH]c1c(Cl)c(C)ccc21` (centres undefined), which ED50 (Rattus norvegicus [1]) is on record?
Answer: 4.1 mg/kg

Question: With `CCCc1cccc2c3c([nH]c12)C(CCC)(CC(=O)O)OCC3` (centres undefined) as the compound, how does the ED50 (Rattus norvegicus [1]) read?
Answer: 6 mg/kg

Question: Which ED50 (Rattus norvegicus [1]) does the source give for `CCCC1(CC(=O)O)OCCc2c1[nH]c1cccc(C)c21` (centres undefined) here?
Answer: 10 mg/kg

Question: For `CCC1(CC(=O)O)OCCc2c1[nH]c1ccc(Br)cc21` (centres undefined), which inhibition (Rattus norvegicus [5]) is on record?
Answer: inactive

Question: For `CCC1(CC(=O)O)OCCc2c1[nH]c1c(Cl)cccc21` (centres undefined), which ED50 (Rattus norvegicus [1]) is on record?
Answer: 2.4 mg/kg

Question: Which ED50 (Rattus norvegicus [1]) does the source give for `CCC1(CC(=O)O)OCCc2c1[nH]c1cc(F)ccc21` (centres undefined) here?
Answer: 3 mg/kg

Question: With `CCC1(CC(=O)O)OCCc2c1[nH]c1cc(Cl)ccc21` (centres undefined) as the compound, how does the ED50 (Rattus norvegicus [1]) read?
Answer: 3.2 mg/kg

Question: For `CCc1cccc2c3c([nH]c12)C(CC)(CC(=O)O)OCC3` (centres undefined) [ETODOLAC], which ED50 (Rattus norvegicus [1]) is on record?
Answer: 0.7 mg/kg

Question: And the selectivity ratio [2]?
Answer: 85

Question: What about the TD50 at 18 h [3] of the same compound?
Answer: 60 mg/kg

Question: With `CCC1(CC(=O)O)OCCc2c1[nH]c1c(Cl)ccc(Cl)c21` (centres undefined) as the compound, how does the ED50 (Rattus norvegicus [1]) read?
Answer: 5.5 mg/kg

Question: With `CCC1(CC(=O)O)OCCc2c1[nH]c1c(Cl)c(Cl)ccc21` (centres undefined) as the compound, how does the ED50 (Rattus norvegicus [1]) read?
Answer: 1.1 mg/kg

Question: For `CCC1(CC(=O)O)OCCc2c1[nH]c1c(C(C)(C)C)cccc21` (centres undefined), which ED50 (Rattus norvegicus [1]) is on record?
Answer: 1.9 mg/kg

Question: For `CCCC1(CC(=O)O)OCCc2c1[nH]c1cc(Cl)ccc21` (centres undefined), which ED50 (Rattus norvegicus [1]) is on record?
Answer: 3.7 mg/kg

Question: With `CCC1(CC(=O)O)OCCc2c1[nH]c1c(C(C)C)cccc21` (centres undefined) as the compound, how does the ED50 (Rattus norvegicus [1]) read?
Answer: 1.6 mg/kg

Question: Which ED50 (Rattus norvegicus [1]) does the source give for `CCC1(CC(=O)O)OCCc2c1[nH]c1ccc(F)cc21` (centres undefined) here?
Answer: 5 mg/kg

Question: For `CCCC1(CC(=O)O)OCCc2c1[nH]c1cccc(Cl)c21` (centres undefined), which ED50 (Rattus norvegicus [1]) is on record?
Answer: > 25 mg/kg

Question: Which results are given for `CCCCC1C(=O)N(c2ccccc2)N(c2ccccc2)C1=O` [PHENYLBUTAZONE]?
Answer: ED50 (Rattus norvegicus [1]): 5.4 mg/kg; TD50 at 18 h [3]: 100 mg/kg

Question: For `CCCC1(CC(=O)O)OCCc2c1[nH]c1c(CC)cccc21` (centres undefined), which ED50 (Rattus norvegicus [1]) is on record?
Answer: 7.4 mg/kg

Question: With `CCC1(CC(=O)O)OCCc2c1[nH]c1c(OC)cccc21` (centres undefined) as the compound, how does the Activity (Rattus norvegicus [5]) read?
Answer: inactive

Question: What does the source list for `CCC1(CC(=O)O)OCCc2c1[nH]c1c(C)c(F)ccc21` (centres undefined)?
Answer: ED50 (Rattus norvegicus [1]): 0.9 mg/kg; selectivity ratio [2]: 29; TD50 at 18 h [3]: 26 mg/kg; ED30 (Rattus norvegicus [4]): 37 mg/kg

Question: For `CCC1(CC(=O)O)OCCc2c1[nH]c1c(C)ccc(C)c21` (centres undefined), which ED50 (Rattus norvegicus [1]) is on record?
Answer: 3.2 mg/kg

Question: With `CCC1(CC(=O)O)OCCc2c1[nH]c1cccc(Cl)c21` (centres undefined) as the compound, how does the ED50 (Rattus norvegicus [1]) read?
Answer: 7 mg/kg

Question: Which results are given for `CCCc1cccc2c3c([nH]c12)C(CC)(CC(=O)O)OCC3` (centres undefined)?
Answer: ED50 (Rattus norvegicus [1]): 0.4 mg/kg; selectivity ratio [2]: 50; TD50 at 18 h [3]: 20 mg/kg; ED30 (Rattus norvegicus [4]): 10 mg/kg

Question: With `CCC(C)c1cccc2c3c([nH]c12)C(CC)(CC(=O)O)OCC3` (centres undefined) as the compound, how does the ED50 (Rattus norvegicus [1]) read?
Answer: 2.6 mg/kg

Question: For `CCCC1(CC(=O)O)OCCc2c1[nH]c1c(C)cccc21` (centres undefined), which ED50 (Rattus norvegicus [1]) is on record?
Answer: 11.8 mg/kg

Question: For `CCCCc1cccc2c3c([nH]c12)C(CC)(CC(=O)O)OCC3` (centres undefined), which inhibition (Rattus norvegicus [7]) is on record?
Answer: inactive
